Measurements from PubChem BioAssay AID624302 (The Scripps Research Institute Molecular Screening Center, 2012).
The source made the active and inactive calls.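 How the source made its calls: active means relative luminescence ratio of 1.25 or more at any tested dose; inactive means ratio below 1.25 at every dose.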

Target: Nuclear receptor subfamily 0 group B member 1 (Homo sapiens) (UniProt P51843)
Test: DAX1 (NR0B1) inhibitors, reporter derepression, dose response, cell-based, luminescence, HEK293, powder samples, assay provider (AID 624302)
Conditions: HEK293 GAL4-DAX1 repression, luciferase reporter luminescence; at 100 µM; stronger effect = higher value
Summary of the method: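 Test system: HEK293 with GAL4-DAX1 fusion and Gal4-tk-luc reporter. Control set: DMSO wells. Compound dosing: 100 µM single dose plus 3-point 1:2 series from 50 µM. Detection: luciferase reporter luminescence. Read-out: luminescence relative to DMSO wells.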

Chain of Nuclear receptor subfamily 0 group B member 1 (Homo sapiens) (P51843 207-470 limits assumed): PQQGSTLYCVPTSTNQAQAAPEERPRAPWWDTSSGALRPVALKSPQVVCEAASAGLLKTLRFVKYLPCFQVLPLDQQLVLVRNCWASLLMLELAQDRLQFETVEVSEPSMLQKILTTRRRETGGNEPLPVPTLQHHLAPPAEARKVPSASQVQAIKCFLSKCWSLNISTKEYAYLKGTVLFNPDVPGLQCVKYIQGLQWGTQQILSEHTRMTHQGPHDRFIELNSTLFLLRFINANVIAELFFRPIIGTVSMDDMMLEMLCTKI

| SMILES | relative luminescence ratio |
| --- | --- |
| Cc1occc1C(=O)Nc1ccc2c(c1)OCO2 | 0.21 (inactive) |
| COc1ccc(OC)c(C(C)NC(=O)c2ccccc2C)c1 (centres undefined) | 0.42 (inactive) |
| COc1cccc(C(=O)NC(C)c2cc(OC)ccc2OC)c1 (centres undefined) | 0.3 (inactive) |
| COc1ccc(OC)c(C(C)NC(=O)c2cccc(C)c2)c1 (centres undefined) | 0.23 (inactive) |
| O=C(Nc1ccc2c(c1)OCCO2)c1ccc2ccccc2c1 | 0.02 (inactive) |
| COc1ccc(OC)c(C(C)NC(=O)c2cccc3ccccc23)c1 (centres undefined) | 0.01 (inactive) |
| COc1ccc(OC)c(C(C)NC(=O)c2ccccc2)c1 (centres undefined) | 0.46 (inactive) |
| Cn1c(=O)n(C)c2cc(C(=O)Nc3ccc4c(c3)OCCO4)ccc21 | 2.25 |
| COc1ccc(OC)c(C(C)NC(=O)c2ccccc2F)c1 (centres undefined) | 0.39 (inactive) |
| CSc1ccccc1C(=O)Nc1ccc2c(c1)OCO2 | 0.41 (inactive) |
| COc1cccc(C(=O)Nc2ccc3c(c2)OCCO3)c1 | 0.02 (inactive) |
| COc1ccc(OC)c(C(C)NC(=O)c2c(F)cccc2Cl)c1 (centres undefined) | 0.51 (inactive) |
| COc1ccc(OC)c(C(C)NC(=O)c2ccc(Cl)cc2)c1 (centres undefined) | 0.3 (inactive) |
| CSc1ccccc1C(=O)Nc1ccc2c(c1)OCCO2 | 0.51 (inactive) |
| COc1ccc(OC)c(C(C)NC(=O)c2ccc(C(C)(C)C)cc2)c1 (centres undefined) | 0.1 (inactive) |
| O=C(Nc1ccc2c(c1)OCO2)c1cccs1 | 0.38 (inactive) |
| O=C(Nc1ccc2c(c1)OCO2)c1ccc2ccccc2c1 | 0.02 (inactive) |
| COc1cccc(C(=O)Nc2ccc3c(c2)OCO3)c1 | 0.16 (inactive) |
| COc1ccc(OC)c(C(C)NC(=O)c2cccc(F)c2)c1 (centres undefined) | 0.63 (inactive) |

Continued, values first:

| relative luminescence ratio | SMILES |
| --- | --- |
| 0.39 (inactive) | COc1ccc(OC)c(C(C)NC(=O)c2ccccc2Cl)c1 (centres undefined) |
| 0.31 (inactive) | COc1ccc(OC)c(C(C)NC(=O)c2ccc3c(c2)OCCO3)c1 (centres undefined) |
| 0.38 (inactive) | COc1ccc(OC)c(C(C)NC(=O)c2ccc(C)cc2)c1 (centres undefined) |
| 0.33 (inactive) | COc1ccc(OC)c(C(C)NC(=O)c2ccc(F)cc2)c1 (centres undefined) |
| 0.62 (inactive) | O=C(Cc1cccs1)Nc1ccc2c(c1)OCO2 |
| 0.01 (inactive) | O=C(Nc1ccc2c(c1)OCO2)c1ccc(C2SCC(=O)N2Cc2ccco2)cc1 (centres undefined) |
| 0.01 (inactive) | O=C(Nc1ccc2c(c1)OCO2)c1ccc(C2SCC(=O)N2Cc2ccccc2)cc1 (centres undefined) |
| 0.05 (inactive) | CN(C)c1cccc(C(=O)Nc2ccc3c(c2)OCCO3)c1 |
| 1.77 | Cn1c(=O)n(C)c2cc(C(=O)Nc3ccc4c(c3)OCO4)ccc21 |
| 0.26 (inactive) | Cc1cc(C(=O)Nc2ccc3c(c2)OCO3)cs1 |
